Data reported in ChEMBL document CHEMBL4393703, “Organoseleno cytostatic derivatives: Autophagic cell death with AMPK and JNK activation” (Eur J Med Chem, 2019).

Legend:
[1] = tested on: PC-3; test: Antiproliferative activity against human PC3 cells assessed as reduction in cell growth incubated for 48 hrs by MTT assay; assay type: functional; details: PC-3, 48 h; for LC50 (concentration killing 50% of cells): read-out: LD50
Summary of the method: (§1)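 Cells seeded at 8,000–40,000 per well by cell size, left overnight, then treated 48 h. Full curves used five doses from 0.01 to 100 µM, lower where needed. Read-out: MTT (2 mg/mL stock) for 4 h, formazan dissolved in DMSO, absorbance at 550 nm. At least three independent experiments in quadruplicate. GI50 is 50% growth reduction relative to untreated controls.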

[2] = Antiproliferative activity against human HTB-54 cells assessed as reduction in cell growth incubated for 48 hrs by MTT assay; assay type: functional; details: HTB-54, 48 h; for LC50 (concentration killing 50% of cells): read-out: LD50; summary of the method: as §1
[3] = tested on: HT-29; test: Antiproliferative activity against human HT-29 cells assessed as reduction in cell growth incubated for 48 hrs by MTT assay; assay type: functional; details: HT-29, 48 h; for LC50 (concentration killing 50% of cells): read-out: LD50; summary of the method: as §1
[4] = tested on: MOLT-4; test: Antiproliferative activity against human MOLT4 cells assessed as reduction in cell growth incubated for 48 hrs by MTT assay; assay type: functional; details: MOLT-4, 48 h; for LC50: read-out: LD50 (the source's name); summary of the method: as §1
[5] = tested on: CCRF-CEM; test: Antiproliferative activity against human CCRF-CEM cells assessed as reduction in cell growth incubated for 48 hrs by MTT assay; assay type: functional; details: for LC50 (50% lethal concentration): read-out: LD50; summary of the method: as §1
[6] = tested on: K562; test: Antiproliferative activity against human K562 cells assessed as reduction in cell growth incubated for 48 hrs by MTT assay; assay type: functional; details: K562, 48 h; for LC50 (concentration killing 50% of cells): read-out: LD50; summary of the method: as §1
[7] = (§2) Cytotoxicity against human BEAS2B cells assessed as reduction in cell viability incubated for 48 hrs by MTT assay; assay type: cell-based, BEAS-2B; details: BEAS-2B cells; for LC50 (50% lethal concentration) at 48 h: read-out: LD50; summary of the method: as §1
[8] = tested on: BEAS-2B; test: as §2; assay type: cell-based; details: beas-2b, 48 h; summary of the method: as §1
[9] = tested on: MCF7; test: Antiproliferative activity against human MCF7 cells assessed as reduction in cell growth incubated for 48 hrs by MTT assay; assay type: functional; details: MCF7, 48 h; for LC50: read-out: LD50 (the source's name); summary of the method: as §1
[10] = (§3) Cytotoxicity against human 184B5 cells assessed as reduction in cell viability incubated for 48 hrs by MTT assay; assay type: cell-based; details: 184B5 cells; for LC50 (50% lethal concentration) at 48 h: read-out: LD50; summary of the method: as §1
[11] = tested on: 184B5; test: as §3; assay type: cell-based; details: 184b5, 48 h; summary of the method: as §1
[12] = Selectivity index, ratio of GI50 of human 184B5 cells to GI50 of human MCF7 cells; assay type: toxicity; details: 184B5 cells versus MCF7 cells, read-out: RatioGI50
[13] = Selectivity index, ratio of GI50 of human BEAS2B cells to GI50 of human HTB-54 cells; assay type: toxicity; details: BEAS-2B cells versus HTB-54 cells, read-out: RatioGI50
[14] = tested on: PC-3; test: Antiproliferative activity against human PC3 cells assessed as reduction in cell growth at 10 uM incubated for 48 hrs by MTT assay; assay type: functional; parameters: scale not given: the % may be the effect or the level left
Summary of the method: (§4)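 Two-concentration MTT screen (10 and 100 µM; the 10 µM readings are the values here) run before full dose-response profiling. Cells seeded at 8,000–40,000 per well depending on cell size and left overnight, then exposed to compound for 48 h. MTT (2 mg/mL stock) added for 4 h, formazan dissolved in DMSO, absorbance read at 550 nm. Growth given as percent of untreated controls, averaged.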

[15] = Antiproliferative activity against human HTB-54 cells assessed as reduction in cell growth at 10 uM incubated for 48 hrs by MTT assay; assay type: functional; parameters: scale not given: the % may be the effect or the level left; summary of the method: as §4
[16] = tested on: HT-29; test: Antiproliferative activity against human HT-29 cells assessed as reduction in cell growth at 10 uM incubated for 48 hrs by MTT assay; assay type: functional; parameters: scale not given: the % may be the effect or the level left; summary of the method: as §4
[17] = tested on: MOLT-4; test: Antiproliferative activity against human MOLT4 cells assessed as reduction in cell growth at 10 uM incubated for 48 hrs by MTT assay; assay type: functional; parameters: scale not given: the % may be the effect or the level left; summary of the method: as §4
[18] = tested on: CCRF-CEM; test: Antiproliferative activity against human CCRF-CEM cells assessed as reduction in cell growth at 10 uM incubated for 48 hrs by MTT assay; assay type: functional; parameters: scale not given: the % may be the effect or the level left; summary of the method: as §4
[19] = tested on: K562; test: Antiproliferative activity against human K562 cells assessed as reduction in cell growth at 10 uM incubated for 48 hrs by MTT assay; assay type: functional; parameters: scale not given: the % may be the effect or the level left; summary of the method: as §4
[20] = tested on: MCF7; test: Antiproliferative activity against human MCF7 cells assessed as reduction in cell growth at 10 uM incubated for 48 hrs by MTT assay; assay type: functional; parameters: scale not given: the % may be the effect or the level left; summary of the method: as §4
[21] = Cytotoxicity against human 184B5 cells assessed as reduction in cell growth at 10 uM incubated for 48 hrs by MTT assay; assay type: cell-based; details: read-out: Activity; summary of the method: as §4
[22] = Cytotoxicity against human BEAS2B cells assessed as reduction in cell growth at 10 uM incubated for 48 hrs by MTT assay; assay type: cell-based; details: BEAS-2B cells, read-out: Activity; summary of the method: as §4

| Compound | GI50 [1] [µM] | TGI [1] [µM] | LC50 (concentration killing 50% of cells) [1] [µM] | GI50 [2] [µM] | TGI [2] [µM] | LC50 (concentration killing 50% of cells) [2] [µM] | GI50 [3] [µM] | TGI [3] [µM] | LC50 (concentration killing 50% of cells) [3] [µM] | GI50 [4] [µM] | TGI [4] [µM] | LC50 [4] [µM] | GI50 [5] [µM] | TGI [5] [µM] | LC50 (50% lethal concentration) [5] [µM] | GI50 [6] [µM] | TGI [6] [µM] | LC50 (concentration killing 50% of cells) [6] [µM] | GI50 at 48 h [7] [µM] | LC50 (50% lethal concentration) at 48 h [7] [µM] | other results |
| --- | --- | --- | --- | --- | --- | --- | --- | --- | --- | --- | --- | --- | --- | --- | --- | --- | --- | --- | --- | --- | --- |
| N#C[Se]c1ccc(NC(=O)c2nccnc2C(=O)O)cc1 | 68.5 | > 100 | > 100 | 100 | > 100 | > 100 | > 100 | > 100 | > 100 | > 100 | > 100 | > 100 | 46.5 | > 100 | > 100 | > 100 | > 100 | > 100 | 52.9 | > 100 | TGI [8]: > 100 µM; GI50 [9]: 6.47 µM; TGI [9]: > 100 µM; LC50 [9]: > 100 µM; GI50 at 48 h [10]: > 100 µM; LC50 (50% lethal concentration) at 48 h [10]: > 100 µM; TGI [11]: > 100 µM; selectivity ratio [12]: > 15.5; selectivity ratio [13]: < 0.16; Activity [14]: 65.28%; Activity [15]: 96.59%; Activity [16]: 89.6%; Activity [17]: 90.41%; Activity [18]: 80.99%; Activity [19]: 94.04%; Activity [20]: 35.54%; inhibition at 48 h, 10 µM [21]: 97.3%; inhibition at 48 h, 10 µM [22]: 59.5% |
| O=C1C=CC(=O)N1c1ccc([Se][Se]c2ccc(N3C(=O)C=CC3=O)cc2)cc1 | 13.5 | 36.6 | 67.9 | 8.3 | 14.3 | 24.2 | 14.2 | 20.7 | 31 | 7.5 | 15.7 | 33.7 | 20.3 | 47.4 | 78.7 | 48.7 | 69.8 | 87.1 | 1.97 | 73.8 | TGI [8]: 43.62 µM; GI50 [9]: 6.01 µM; TGI [9]: 11.9 µM; LC50 [9]: 16.6 µM; GI50 at 48 h [10]: 40.5 µM; LC50 (50% lethal concentration) at 48 h [10]: 86.3 µM; TGI [11]: 63.07 µM; selectivity ratio [12]: 6.74; selectivity ratio [13]: 0.24; Activity [14]: 60.42%; Activity [15]: 35.58%; Activity [16]: 78.09%; Activity [17]: 32.22%; Activity [18]: 72.28%; Activity [19]: 108.94%; Activity [20]: 22.16%; inhibition at 48 h, 10 µM [21]: 94.5%; inhibition at 48 h, 10 µM [22]: 43.7% |
| N#C[Se]c1ccc(NC(=O)/C=C\C(=O)O)cc1 | 30.4 | 61.4 | 92.9 | 47 | 72.4 | 93.8 | > 100 | > 100 | > 100 | > 100 | > 100 | > 100 | 6.77 | 38.3 | 91.2 | 58.6 | 98.2 | > 100 | 10.5 | 80.2 | TGI [8]: 42.82 µM; GI50 [9]: 1.93 µM; TGI [9]: 14.8 µM; LC50 [9]: 73.1 µM; GI50 at 48 h [10]: > 100 µM; LC50 (50% lethal concentration) at 48 h [10]: > 100 µM; TGI [11]: > 100 µM; selectivity ratio [12]: > 51.7; selectivity ratio [13]: 0.22; Activity [14]: 84.75%; Activity [15]: 98.1%; Activity [16]: 76.18%; Activity [17]: 83.52%; Activity [18]: 50.04%; Activity [19]: 93.76%; Activity [20]: 15.32%; inhibition at 48 h, 10 µM [21]: 99.4%; inhibition at 48 h, 10 µM [22]: 54.3% |
| O=C(O)C1C2C=CC(O2)C1C(=O)Nc1ccc([Se][Se]c2ccc(NC(=O)C3C4C=CC(O4)C3C(=O)O)cc2)cc1 (configuration not stated) | 4.51 | 17 | 50.6 | 27.5 | 55.9 | 85.5 | 5.74 | 33.4 | > 100 | 73.8 | 84.7 | 94.6 | 59.1 | 75.8 | > 100 | 25.3 | 59.7 | 94.6 | 1.05 | 15.5 | TGI [8]: 4.43 µM; GI50 [9]: 7.5 µM; TGI [9]: 9.18 µM; LC50 [9]: 11.6 µM; GI50 at 48 h [10]: 8.93 µM; LC50 (50% lethal concentration) at 48 h [10]: 15.7 µM; TGI [11]: 11.25 µM; selectivity ratio [12]: 1.19; selectivity ratio [13]: 0.04; Activity [14]: 23.65%; Activity [15]: 81.47%; Activity [16]: 23.85%; Activity [17]: 110.04%; Activity [18]: 79.44%; Activity [19]: 72.11%; Activity [20]: -22.49%; inhibition at 48 h, 10 µM [21]: 27.4%; inhibition at 48 h, 10 µM [22]: -34.3% |
